Only some compounds are listed: those with a hit (about 2.6% of all), similar ones and a draw of the others.
NR2E3 ag-1 = NR2E3 agonists in two-hybrid cells, primary screen, cell-based, luminescence, CHO-S, Gal4-NCOR/VP16-NR2E3 | inhibition of corepressor binding, % at 3.98 µM | actives 0.35% (n = 360,000) | AID 602229, 2012 | luciferase | Photoreceptor-specific nuclear receptor (Homo sapiens), Q9Y5X4;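 active = inhibition above the mean of all tested compounds plus 3 SD, cut at about 70% in these data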;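 also: 0% = DMSO with NR2E3 transfected cells and 100% = cells lacking NR2E3 construct; higher means lower luciferase signal from less NR2E3 corepressor binding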
Target sequence (Q9Y5X4 whole entry, looked up, the tested form may be a part): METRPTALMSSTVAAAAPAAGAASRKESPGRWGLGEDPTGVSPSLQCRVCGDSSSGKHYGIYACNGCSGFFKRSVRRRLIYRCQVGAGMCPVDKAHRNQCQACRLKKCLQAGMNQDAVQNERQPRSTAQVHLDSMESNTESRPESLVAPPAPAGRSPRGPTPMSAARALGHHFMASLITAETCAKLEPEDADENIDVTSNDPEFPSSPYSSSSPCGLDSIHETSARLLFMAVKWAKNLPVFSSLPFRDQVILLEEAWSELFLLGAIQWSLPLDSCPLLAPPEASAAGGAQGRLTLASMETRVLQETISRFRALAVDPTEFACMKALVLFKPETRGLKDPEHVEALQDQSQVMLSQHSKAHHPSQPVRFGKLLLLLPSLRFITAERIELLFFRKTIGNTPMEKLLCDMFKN
NR2E3 ag-2 = inhibitors of NR2E3-RetCOR corepressor binding, primary screen, NR2E3 agonist project, biochemical, TR-FRET, GST-NR2E3, biotin-RetCOR; 1536-well; actives 0.12% (n = 320,000); AID 2300, 2010; Photoreceptor-specific nuclear receptor (Homo sapiens), Q9Y5X4; inhibition of corepressor binding, % at 4.78 µM;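 active = percent inhibition above the cutoff of mean plus 3 SD of all tested compounds, set per screening campaign, cut at about 20% in these data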;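 also: 0% = DMSO wells and 100% = biotin wells as full block of FRET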
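Test system – NR2E3–RetCOR corepressor complex · Quantity – NR2E3 fusion 1.35 nM · Buffer or medium – Tris pH 7.5 · Incubation – Compound–protein incubation for 5 h at 4 °C · Technique – TR-FRET, Eu(K)-anti-GST donor, streptavidin-D2 acceptor, ex 340, em 617/671 nm · Evaluation – percent inhibition of 671/617 nm emission ratio versus biotin and DMSO controls · Plate – 1536-well format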
NR1D1 modulator = modulators of Rev-erb alpha DNA binding, primary screen, biochemical, FITC-DNA, fluorescence polarization, uHTS. Rev-erbα–FITC-DNA binding, 90 min. AID 1259318, 2017. actives 0.79% (n = 370,000). activity, % at 10 µM. Nuclear receptor subfamily 1 group D member 1 (Homo sapiens), P20393;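 active = activity above about 14%, limit read from the data; passing the limit was not always enough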;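 also: 0% = DMSO wells with 35 nM protein and 100% = DMSO wells with 750 nM protein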
rCAG RNA binder = binders of r(CAG) RNA repeats, primary screen, biochemical, fluorescence | AID 651821, 2012 | actives 1.3% (n = 370,000) | inhibition, % at 3 µM | r(CAG) RNA repeat, TO-PRO-1 dye displacement fluorescence;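 active = inhibition above the plate cutoff, the mean of all test compounds on that plate plus 3 SD, cut at about 35% in these data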;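 also: 0% = DMSO alone and 100% = 100 µM mitoxantrone as full dye displacement; higher means more dye released from RNA so lower well fluorescence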
PG9 binder = binders of HIV-1 gp120 antibody PG9, primary screen, biochemical, TR-FRET; HIV-1 gp120 / PG9 antibody interaction; TR-FRET gp120-PG9 antibody binding; inhibition, % at 6.7 µM; actives 0.43% (n = 360,000); in the data active = inhibition above about 8.5%
PG9 bind confirm = binders of anti-gp120 antibody PG9, confirmation, biochemical, TR-FRET; shares compounds with PG9 binder; TR-FRET PG9 antibody binding; inhibition, % at 6.7 µM; actives 90% (n = 1,500); in the data active = inhibition above about 9%
PGV04 counter = binders of control antibody PGV04, counter-screen for PG9 antibody binder project, biochemical, TR-FRET, distinct HIV envelope site; inhibition, % at 6.7 µM; TR-FRET PGV04 antibody-gp120 binding; AID 651604, 2012; actives 95% (n = 1,500); shares compounds with PG9 binder; in the data active = inhibition above about 9.5%
PG9 bind DR = small-molecule binders of antibody PG9, dose response, biochemical, TR-FRET, HIV-1 gp120 antibody | IC50, µM | 95 tested, under 10 active | AID 651848, 2012 | shares compounds with PG9 binder | TR-FRET PG9 antibody-gp120 binding inhibition; in the data active = IC50 below about 10 µM
PGV04 DR counter = binders of control antibody PGV04, dose response, counter-screen for PG9 antibody binder project, biochemical, TR-FRET, distinct HIV envelope site | AID 651937, 2012 | shares compounds with PG9 binder | TR-FRET binding to control antibody PGV04 | IC50, µM | actives 20% (n = 95)
PG126 binding DR = binders of control antibody PG126, dose response, counter-screen for PG9 antibody binder project, biochemical, TR-FRET, distinct HIV envelope site. shares compounds with PG9 binder. TR-FRET binding to antibody PG126, counterscreen. IC50, µM. actives 20% (n = 95)
NR1D1 mod conf = modulators of Rev-erb alpha DNA binding, confirmation, biochemical, FITC-DNA, fluorescence polarization, single point; actives 61% (n = 3,000); 90 min; activation, % at 25 µM; shares compounds with NR1D1 modulator;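 active = activation at or above a set limit, or at least 3 SD above the negative control mean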;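 also: 0% = 35 nM protein with DMSO and 100% = 750 nM protein high control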
RORg DNA counter = modulation of RORgamma DNA binding, dose response, counter-screen for Rev-erb alpha modulator project, biochemical, fluorescence polarization, FITC-DNA | shares compounds with NR1D1 modulator | purified RORgamma protein-FITC-DNA binding | IC50, µM | actives 8% (n = 910) | AID 1259320, 2017;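 active = Compounds whose fitted half-maximal concentration for disrupting protein-DNA binding is below 10 micromolar; the record names Rev-erb in its text, so the target is in doubt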
The depositor's hits bear a star; i = inactive; . = not tested or not shown. Rule as the data show it, unless noted: active = IC50 below about 9 µM; inactive = the rest.

SMILES	NR2E3 ag-1	NR2E3 ag-2	NR1D1 modulator	rCAG RNA binder	PG9 binder	PG9 bind confirm	PGV04 counter	NR1D1 mod conf	others
CC(C)(C)OC(=O)C1=CC[C@@H](c2ccc(Cl)c(Cl)c2)N(S(=O)(=O)c2ccc(F)cc2)[C@H]1c1cccc(F)c1	1.4	.	5.6	3.2	-1.0	.	.	.
COc1ccc(N2CCN(C(=O)CN3C(=O)NC4(CCCCC4C)C3=O)CC2)cc1 (stereo not given)	-0.5	.	-4.3	-0.3	-1.0	.	.	.
COc1ccc(-c2c(C)nc3c(-c4ccsc4)cnn3c2N)cc1	-73.4	2.2	107.9*	-0.1	36.4*	7.8	16.0*	65.8*	RORg DNA counter=>40
COc1cccc(NC(=O)CSc2ncnc3c2oc2ccccc23)c1	-23.0	0.4	684.7*	2.1	68.7*	75.5*	92.8*	749.3*	RORg DNA counter=>40
CCOc1ccc(/C(O)=C2/C(=O)C(=O)N(CCOCCO)C2c2ccccc2)cc1 (stereo not given)	-17.6	19.4	6.1	6.5	6.2	.	.	.
Cc1ccccc1Nc1nn2c(=O)c3ccccc3nc2s1	-70.0	0.2	37.2*	3.7	35.9*	31.1*	47.1*	18.6*
CCOC(=O)c1c(NC(=O)C2c3ccccc3Oc3ccccc32)sc(C(N)=O)c1C	-9.3	5.3	40.5*	1.9	33.4*	28.3*	41.2*	26.1*
CC(=O)Nc1nnc(SCC(=O)c2ccc3c(c2)Cc2ccccc2-3)s1	-15.1	-1.6	55.1*	9.6	10.2*	21.5*	48.8*	18.4*
CC(C)(C)NC(=O)C1c2ccccc2OCC(=O)N1Cc1ccco1 (stereo not given)	-5.8	.	-2.3	1.5	-0.3	.	.	.
COc1ccc2oc(C(=O)Nc3nccs3)c(C)c2c1	-198.8	-10.1	35.6*	8.0	12.2*	21.3*	46.2*	16.6
C[C@H]1[C@H](N(Cc2cccs2)Cc2cccs2)CC[C@@]23CCCN2C(=O)CCC[C@@H]13	.	.	4.6	.	.	.	.	.
COc1ccc(-c2c(Sc3ccccc3)c3cc(-c4ccc5c(c4)OCO5)ccc3n2C)cc1	-28.0	.	19.9*	5.2	36.8*	88.1*	57.2*	-34.1	PG9 bind DR=2.87*;PGV04 DR counter=2.14*;PG126 binding DR=2.05*
Cc1sc2nc(Cc3ccccc3)[nH]c(=O)c2c1-c1ccccc1	7.5	14.2	69.7*	-3.7	34.7*	44.2*	65.1*	87.2*	RORg DNA counter=i
CC(=O)Nc1cccc(-c2cc(N3CCN(CCO)CC3)n3nccc3n2)c1	-38.7	.	-1.4	4.1	1.7	.	.	.
COc1ccc2[nH]c(C(=O)Nc3ccc(F)cc3Br)cc2c1	-26.6	-35.6	68.5*	7.2	16.0*	22.5*	64.8*	79.0*	RORg DNA counter=>40
CCCCCCCCCCC(CO)CCCCCCCC (stereo not given)	.	.	-8.0	.	.	.	.	.
O=C(CSc1ccccc1C(=O)O)Nc1ccc2c(c1)OCO2	13.6	4.1	-4.0	2.3	-0.6	.	.	.
O=C(Nc1ccc(F)cc1)c1cc2cc(Cl)ccc2[nH]1	-54.7	4.3	43.3*	0.8	11.0*	12.7*	21.2*	7.1
Nc1ncnc2c1ncn2[C@@H]1O[C@H](C(=O)N[C@@H](CCc2ccccc2)C(=O)N2CCN(C(=O)C(F)(F)F)CC2)[C@@H](O)[C@H]1O	.	.	-4.1	1.5	-1.2	.	.	.
N#Cc1c(N)nc(N2CCCC2)c(C#N)c1-c1ccc(Cl)cc1	-7.9	1.4	146.5*	0.8	25.2*	19.4*	28.3*	106.2*	RORg DNA counter=>40
Cc1ccc(C(C)C)c(OCCCN2C(=O)NC(C)(C)C2=O)c1	14.2	6.0	5.0	-5.9	0.5	.	.	.
CN(CC(=O)Nc1c(Cl)cccc1Cl)C(=O)C1CC(=O)N(Cc2ccccc2)C1 (stereo not given)	-6.7	-3.0	-4.4	1.3	0.5	.	.	.
O=C(O)C(=O)Nc1cccc(-c2nn[nH]n2)c1	.	.	-2.4	.	.	.	.	.
CC(=O)c1cccc(NC(=O)CCc2nc3sc4c(c3c(=O)[nH]2)CCCC4)c1	-29.3	0.5	23.3*	12.3	13.5*	10.9*	23.8*	17.8*
COc1ccc(-c2ccc3c(c2)c(Sc2ccccc2)c(-c2cc(OC)cc(OC)c2)n3C)cc1	1.4	.	39.7*	5.6	16.9*	43.6*	59.7*	60.0*	RORg DNA counter=>40
O=C(O)c1cc(-c2ccccc2)nc2nc(N3CCCCC3)sc12	.	3.5	-0.2	20.9	-1.1	.	.	.
O=c1c2ccccc2nc2sc(Nc3ccc(F)cc3)nn12	-56.5	2.8	100.2*	4.2	12.4*	23.5*	24.1*	91.7*	RORg DNA counter=>40
COc1cc(C(CC(=O)Nc2ccc(C)cn2)N2Cc3ccccc3C2=O)cc(OC)c1OC (stereo not given)	-16.7	-0.7	-5.1	-3.7	-0.6	.	.	.
COc1ccc(-n2ncc3c(NCc4ccc5c(c4)OCO5)ncnc32)cc1	-49.6	-3.3	25.5*	-4.7	15.9*	6.1	8.8	-2.8

Screening results from PubChem.
